# From PubChem BioAssay
# Hits are enriched below; roughly 2.3% of the tested compounds scored in any of these assays.
# RBBP9 inhibitor – blocks human serine hydrolase RBBP9. recombinant RBBP9, FP-Rh probe fluorescence polarization. inhibition, % at 7.94 µM. 220,000 tested, 0.2% active. AID 1515;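 active = inhibition above the campaign mean of all tested compounds plus 3 SD, cut at about 14% in these data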;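 also: plate controls were DMSO wells with RBBP9 for no effect and wells lacking RBBP9 protein for full effect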
#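 Measured by – fluorescence polarization · Test system – RBBP9 protein · Input – 2.5 µM RBBP9 dispensing solution, before mixing · Measure – percent inhibition from mP, scaled between DMSO and no-protein wells · Benchmarks – DMSO-treated enzyme wells and wells lacking RBBP9 · Times – preincubation 30 min plus labeling 45 min at 25 °C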
# GSTO1 counter – blocks human GSTO1 in RBBP9 counter-screen. P78417. recombinant GSTO1, activity-based probe fluorescence polarization. inhibition, % at 5.96 µM. 300,000 tested, 1.1% active. AID 1974;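 active = inhibition above the campaign mean inhibition plus 3 SD, cut at about 35% in these data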;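 also: 0% = GSTO1-1 with DMSO and 100% = wells lacking GSTO1-1 enzyme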
# Target sequence (P78417 whole entry, looked up): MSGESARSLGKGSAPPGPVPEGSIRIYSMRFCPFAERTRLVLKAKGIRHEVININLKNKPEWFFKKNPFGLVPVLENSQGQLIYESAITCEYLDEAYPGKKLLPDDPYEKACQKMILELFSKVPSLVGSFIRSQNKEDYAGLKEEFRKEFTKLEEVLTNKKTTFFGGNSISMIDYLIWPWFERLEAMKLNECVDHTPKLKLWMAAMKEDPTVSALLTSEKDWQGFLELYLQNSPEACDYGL
# PME-1 primary – PME-1 (human) inhibition. Q9Y570. recombinant PME-1, FP-Rh probe fluorescence polarization. inhibition, % at 5.9 µM. AID 2130. 320,000 tested, 0.53% active;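 active = inhibition above the campaign mean of all compounds plus 3 SD, cut at about 26% in these data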;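 also: competitive labeling of PME-1 active site by serine hydrolase directed probe; 0% = PME-1 with DMSO and 100% = wells lacking PME-1 enzyme; inhibitors block probe labeling so polarization falls and inhibition rises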
# PRMT1 FP inh – inhibitors of human PRMT1; recombinant PRMT1, activity-based probe fluorescence polarization; 370,000 tested, 1.3% active; Q99873; AID 652257; inhibition, % at 2.79 µM;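 active = inhibition above about 21% made by adding two undisclosed values, limit read from the data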
# Target sequence (Q99873 whole entry, looked up): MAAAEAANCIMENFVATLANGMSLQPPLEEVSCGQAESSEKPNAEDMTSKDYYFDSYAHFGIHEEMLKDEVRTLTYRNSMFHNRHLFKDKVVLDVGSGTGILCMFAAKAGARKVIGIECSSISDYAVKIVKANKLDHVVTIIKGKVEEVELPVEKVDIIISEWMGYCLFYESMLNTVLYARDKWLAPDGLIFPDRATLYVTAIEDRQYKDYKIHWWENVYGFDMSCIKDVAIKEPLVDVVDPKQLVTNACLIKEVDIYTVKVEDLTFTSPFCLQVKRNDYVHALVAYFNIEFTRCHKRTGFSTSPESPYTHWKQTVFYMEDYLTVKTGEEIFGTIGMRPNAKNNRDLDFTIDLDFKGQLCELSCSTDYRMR
# Fam108B counter – Fam108B inhibition, counter-screen for RBBP9 inhibitors; recombinant Fam108B, FP-Rh probe fluorescence polarization; inhibition, % at 9.51 µM; 300,000 tested, 0.33% active;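 active = inhibition above the screen mean inhibition plus 3 SD, computed separately per campaign, cut at about 18% in these data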;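 also: inhibitors lower polarization as less probe binds the enzyme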
# PAD4 inh – blocks human protein arginine deiminase 4. 330,000 tested, 0.41% active. Q9UM07. inhibition, % at 6.36 µM. recombinant PAD4, RCA probe fluorescence polarization;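 active = percent inhibition above a cutoff equal to the mean of all tested compounds plus 3 SD, cut at about 15% in these data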;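 also: 0% = PAD4 with RCA probe and DMSO and 100% = probe without PAD4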
# PRMT1 confirm – confirmation of human PRMT1 inhibitors. inhibition, % at 2.79 µM. recombinant His-PRMT1, activity-based probe fluorescence polarization. shares compounds with PRMT1 FP inh. 3,300 tested, 42% active;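 active = mean inhibition across replicates above the hit cutoff derived for the earlier primary screen, cut at about 22% in these data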
# Active calls of the source: *; nt = no result given.
SMILES,RBBP9 inhibitor,GSTO1 counter,PME-1 primary,PRMT1 FP inh,Fam108B counter,PAD4 inh,PRMT1 confirm
Cc1ccc(C(=O)c2nc(C(=O)NCCO)nc3ccccc23)cc1,nt,nt,5,1,nt,1,nt
CCCCCCn1c(=O)[nH]c2nc3cc(N)ccc3nc2c1=O,0,0,30*,124*,7,13,104*
COc1ccc(N2C(=O)CC(N3CCC(O)(c4ccc(Cl)cc4)CC3)C2=O)cc1 (stereo not drawn),3,-4,2,77*,2,5,-1
CC(C(=O)Nc1ccc(O)cc1C(=O)O)N1C(=O)/C(=C\c2cccs2)SC1=S (stereo not drawn),nt,-113,8,58*,6,-5,28*
COc1ccc(CNC(=O)c2sc3nc(C)c(Cl)c(C)c3c2N)cc1,nt,nt,nt,9,nt,nt,nt
COc1ccc(-c2c(-c3cc(OC)cc(OC)c3)sc3ccc(OC)cc23)cc1,nt,nt,nt,2,nt,5,nt
CCCn1c(=O)c(-c2nc3ccccc3[nH]2)c(O)c2ccccc21,-5,2,-4,0,-4,-2,nt
Cc1cc2nc3c(=O)n(C4CCCCC4)c(=O)[nH]c3nc2cc1N,-2,nt,nt,94*,nt,nt,118*
CC(=O)Nc1ccc(NC2=C(Cl)C(=O)c3ccccc3C2=O)cc1,-3,nt,nt,3,nt,nt,nt
CCOC(=O)C1(c2ccccc2)CCCNC1=O (stereo not drawn),nt,nt,nt,0,nt,nt,nt
O=C1CC(N2CCC(c3nc4ccccc4[nH]3)CC2)C(=O)N1c1ccccc1F (stereo not drawn),2,-1,0,32*,0,2,3
CCc1c(O)nc(SCC(=O)Nc2nc3ccccc3s2)n(C2CCCCC2)c1=O,1,-6,8,45*,1,6,50*
Cc1ccc(NC(=S)N2CCSC2c2cccs2)cc1 (stereo not drawn),-4,-9,9,60*,0,-1,10
CCOC(=O)C1=C(C)N=c2s/c(=C\c3cccc(OCC(=O)O)c3)c(=O)n2C1c1ccccc1 (stereo not drawn),nt,nt,nt,32*,nt,nt,9
O=C(O)C1CSC(c2ccco2)N1 (stereo not drawn),-2,3,0,27*,2,4,32*
CC(C)N(CCC(=O)c1ccc2ccccc2c1)Cc1ccccc1,nt,0,0,54*,-3,4,71*
Cc1ccc(N=CC2=C(O)CC(C)(C)CC2=O)nc1,-6,0,-3,-3,-4,-3,nt
N#CC1=C(N)NC(=S)C(C(N)=O)C1c1ccc([N+](=O)[O-])cc1 (stereo not drawn),7,7,8,67*,2,1,12
COC(=O)c1c(N)sc(C(=O)NCCc2ccccc2)c1C,nt,nt,nt,26*,nt,nt,30*
Cc1cccc(NC(=O)C(NS(=O)(=O)c2ccc3c(c2)CCC(=O)N3)c2ccccc2)n1 (stereo not drawn),-4,10,-3,47*,0,9,48*
CCOC(=O)c1ccc(N2N=C(C)/C(=C/C=C/c3ccco3)C2=O)cc1,12,5,4,1,1,-6,nt
O=C1CCSc2c1ccc1ccccc21,nt,nt,nt,29*,nt,nt,-1
C=CCN1C(=O)CSC1=Nc1ccc(C(=O)O)cc1,nt,-4,-4,3,-1,-7,nt
COc1cccc(C2C3=C(N=c4s/c(=C\c5cccc(O)c5)c(=O)n42)c2ccccc2CC3)c1OC (stereo not drawn),-13,-8,-37,0,-23,-3,nt
CCOC(=O)c1sc2nc(CC(=O)OC)nc(NCC(=O)OC)c2c1C,-6,1,-4,3,-2,-4,nt
SMILES,RBBP9 inhibitor,GSTO1 counter,PME-1 primary,PRMT1 FP inh,Fam108B counter,PAD4 inh,PRMT1 confirm
CN(C)c1ccc(C(=O)N2CCCC2)cc1,-5,-5,0,-3,-4,-2,nt
Cc1c(C(=O)Nc2ccc(F)cc2)cn2c(nc3ccccc32)c1C#N,-1,-11,-11,-3,-16,-1,nt
COC(=O)c1ccc(N2NC(=O)/C(=C/c3cc(OC)c(OC)c(OC)c3)C2=O)cc1,nt,23,2,6,-3,-7,nt
CCOC(=O)[C@]12CCCCC/C=C\1N(Cc1ccc(OC)cc1)C(=O)[C@H]2CC(=O)N1CCN(C(=O)C2CC2)CC1,nt,nt,nt,0,nt,nt,nt
COc1cc(NCCCC(C)N)c2ncccc2c1 (stereo not drawn),-6,nt,nt,4,nt,nt,nt
CC(=O)Nc1ccc2c(=O)n(-c3ccccc3)sc2c1,nt,nt,nt,86*,nt,nt,91*
O=C(CSC1=NC(=O)C(Cc2ccccc2)C(=O)N1)NC1CCCCC1 (stereo not drawn),-7,10,0,6,3,4,nt
CC1CCC2(CC1)NC(=O)N(CC(=O)Nc1cccc(S(=O)(=O)N3CCCCC3)c1)C2=O (stereo not drawn),nt,nt,nt,-3,nt,-7,nt
C[C@H](NC(=O)[C@@H]1CSC2c3ccccc3C(=O)N21)C(=O)NCCc1ccccc1 (stereo partly drawn),nt,3,-6,13,-7,-12,nt
S=C1NC2=C(CCCC2=C2SCCCS2)C(c2ccccc2)N1 (stereo not drawn),3,-14,-8,35*,-11,-10,4
Cc1cccc2sc(NC(=O)Cn3cccc3)nc12,3,3,-3,33*,1,3,19
O=C(O)/C=C\C(=O)Nc1ccccc1C(=O)N1CCC(O)(c2ccc(Cl)cc2)CC1,nt,nt,nt,29*,nt,nt,-6
CCOC(=O)c1c(-c2ccccc2)oc2cc(CN(C)C)c(O)c(CN(C)C)c12,-3,12,-3,26*,5,-2,3
CC(C)n1c(-c2ccccc2)nc(=S)c2c1CCCC2,-10,-1,4,36*,-1,0,3
O=C(O)c1cc(N2N=C(C(F)(F)F)/C(=C/C=C/c3ccco3)C2=O)ccc1Cl,-4,nt,nt,70*,nt,nt,54*
CN(CCO)c1cc(Sc2nc3ccccc3s2)c2nonc2c1[N+](=O)[O-],1,25,3,90*,3,10,89*
CCOC(=O)C1=C(C)N=c2s/c(=C/c3cccc([N+](=O)[O-])c3O)c(=O)n2C1c1ccccc1 (stereo not drawn),nt,1,-8,49*,-4,3,41*
c1ccc(CN2CCN(C3=Nc4cccc5cccc3c45)CC2)cc1,2,nt,nt,-1,nt,nt,nt
C=CC(C)n1c(Br)nc2c1c(=O)[nH]c(=O)n2C (stereo not drawn),5,0,2,-5,0,-5,nt
